The species named for series [1] is Danio rerio. The experiment in a line: Antiangiogenic activity in Tg(fli:eGFP) zebrafish embryo assessed as effect on phynotypic changes after 72 hrs post fertilization by fluorescence microscopic analysis. The series is classed as functional, organism-based. The method in brief: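 Tg(fli1:eGFP) zebrafish embryos were selected at 48 hpf, 20–25 per well, and exposed to bile acids at 6.25, 12.5 and 25 μM in embryo water from DMSO stocks. Vehicle was 0.1% DMSO. At 72 hpf the solutions were replaced with fresh embryo water. Embryos were anesthetized with tricaine and imaged by stereo and fluorescence microscopy for sub-intestinal vessel sprouting and branching. Two experiments, 50 embryos per group.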

The species named for series [2] is Danio rerio. The experiment in a line: Pro-angiogenic activity in Tg(fli:eGFP) zebrafish embryo assessed as increase in branching of sub-intestinal veins at 12.5 uM after 72 hrs post fertilization by fluorescence microscopic analysis. The series is classed as functional, organism-based. The method in brief:
(§1)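 Tg(fli1:eGFP) embryos selected at 48 hpf, 20–25 per well, raised at 28.5 °C. Bile acids (DMSO stock, diluted in embryo water) given at 6.25, 12.5 or 25 μM; 0.1% DMSO as vehicle control. Solutions replaced with fresh water at 72 hpf, embryos anaesthetised with tricaine and sub-intestinal vessels imaged by fluorescence. Scored as percentage of embryos; two experiments, 50 embryos/group.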

The test system of series [3] is HUVEC. The series is described as follows: Cytotoxicity against HUVEC assessed as reduction in cell death up to 12.5 uM after 24 hrs by MTT assay. The series is classed as cell-based. To be noted: human. The method, boiled down: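 HUVECs (passages 2–5, complete EBM-2) seeded at 5 × 10³ cells/well and left 24 h to adhere. Serum-starved 4 h, then exposed to bile acids (serial dilutions, 100 to 6.25 μM) in complete medium for 24 h. MTT added for 4 h at 37 °C, formazan dissolved in DMSO, absorbance read at 550 nm. Run in triplicate; three independent experiments.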

The test system of series [4] is HUVEC. The series is described as follows: Induction of angiogenesis in HUVEC assessed as increase in tube formation at 12.5 uM after overnight incubation by inverted microscopic analysis. The series is classed as functional, cell-based. To be noted: Homo sapiens. The method in brief: (§2)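 Wells coated with Matigel:plain EBM-2 (1:1). HUVECs added at 2 × 10⁵ cells/well with bile acid (12.5 or 25 μM) or vehicle and left overnight. Bright-field images at 10× from five fields per well; nodes and tube lengths counted. Triplicate, three independent experiments; one-way ANOVA with Dunnett's test.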

For series [5], the system named is HUVEC. The series is described as follows: Decrease in MMP9 level in HUVEC at 12.5 uM after 24 hrs by ELISA. The series is classed as functional, cell-based. To be noted: Homo sapiens. The method, boiled down: (§3)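 HUVECs in 6-well plates treated with 12.5 μM bile acid or DMSO vehicle. Medium supernatant collected 12 and 24 h after treatment. MMP9 measured by ELISA with HRP read-out at 405 nm, concentration interpolated from an MMP9 standard curve. Experiments done in duplicate.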
On the technique in general: ELISA stands for enzyme-linked immunosorbent assay.

The species named for series [6] is Danio rerio. The series is described as follows: Pro-angiogenic activity in Tg(fli:eGFP) zebrafish embryo assessed as sub-intestinal vein baskets extending towards ventral side at 12.5 uM after 72 hrs post fertilization by fluorescence microscopic analysis. The series is classed as functional, organism-based. The method in brief:
as §1

Series [7] is filed under the species Danio rerio. The series is described as follows: Pro-angiogenic activity in Tg(fli:eGFP) zebrafish embryo at 6.25 uM after 72 hrs post fertilization by fluorescence microscopic analysis. The series is classed as functional, organism-based. The method in brief: as §1
The test system of series [8] is HUVEC. The series is described as follows: Antiangiogenic activity in HUVEC assessed as inhibition of endothelial tube formation at 25 uM after overnight incubation by inverted microscopic analysis. The series is classed as functional, cell-based. To be noted: Homo sapiens. The method in brief: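 HUVECs at passages 2–5 were seeded at 2 × 10^5 cells per well on a gelled basement membrane matrix, made as Matrigel mixed 1:1 with plain EBM-2. Bile acids were added at 12.5 and 25 μM, with DMSO as vehicle control, and cells were treated overnight. Bright-field images were taken at 10× from five fields per well. Nodes and tube lengths were quantified. Runs were in triplicate; statistics by one-way ANOVA (Dunnett).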

Series [9] has as its system HUVEC. The series is described as follows: Increase in VEGFR2 m-RNA expression in HUVEC at 12.5 uM after 12 to 24 hrs by RT-qPCR analysis. The series is classed as functional, cell-based. To be noted: Homo sapiens. The method, boiled down:
(§4)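 HUVECs treated with 12.5 μM bile acid or DMSO for 12 and 24 h. Total RNA extracted and 1 μg reverse-transcribed. SYBR-green qPCR for VEGFR1/VEGFR2: 95 °C 10 min, then 40 cycles of 95 °C 5 s / 60 °C 30 s. ΔΔCT normalised to GAPDH and expressed as fold change over control; repeated twice.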
(In general: Real-time PCR tracks product formation cycle by cycle.)

The species entered for series [10] is Danio rerio. The experiment in a line: Pro-angiogenic activity in Tg(fli:eGFP) zebrafish embryo assessed as arcades formation at 12.5 uM after 72 hrs post fertilization by fluorescence microscopic analysis. The series is classed as functional, organism-based. The method in brief: as §1
Series [11] concerns HUVEC. The series is described as follows: Increase in VEGFR1 m-RNA expression in HUVEC at 12.5 uM after 12 to 24 hrs by RT-qPCR analysis. The series is classed as functional, cell-based. To be noted: Homo sapiens. The method, boiled down: as §4
Series [12] has as its system HUVEC. The experiment in a line: Induction of angiogenesis in HUVEC assessed as increase in tube length at 12.5 uM after overnight incubation by inverted microscopic analysis. The series is classed as functional, cell-based. To be noted: Homo sapiens. The method, boiled down: as §2
In series [13] the test system is HUVEC. The experiment in a line: Increase in MMP9 level in HUVEC at 12.5 uM after 24 hrs by ELISA. The series is classed as functional, cell-based. To be noted: Homo sapiens. The method, boiled down: as §3
Series [14] has as its system HUVEC. The series is described as follows: Induction of angiogenesis in HUVEC assessed as increase in number of nodes at 12.5 uM after overnight incubation by inverted microscopic analysis relative to control. The series is classed as functional, Homo sapiens. The method in brief:
as §2

The test system of series [15] is HUVEC. The experiment in a line: Cytotoxicity against HUVEC assessed as reduction in cell viability at 6.25 to 100 uM after 24 hrs by MTT assay. The conditions noted are these: human. The series is classed as cell-based. The method in brief:
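HUVECs at passages 2–5 were seeded at 5 × 10^3 cells per well in complete EBM-2 and allowed to adhere for 24 h. They were serum-starved 4 h, then given serially diluted bile acids (100 to 6.25 μM) in complete medium for 24 h. MTT was added for 4 h at 37 °C. Formazan was dissolved in DMSO and absorbance read at 550 nm. Three independent experiments.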
(In general: Tetrazolium dyes change colour on reduction, which living cells bring about.)

For series [16], the species on record is Danio rerio. The experiment in a line: Pro-angiogenic activity in Tg(fli:eGFP) zebrafish embryo assessed as increase in sprouting and branching of sub-intestinal vessels (after 72 hrs post fertilization by fluorescence microscopic analysis. The series is classed as functional, organism-based. The method in brief: as §1
The species entered for series [17] is Danio rerio. The series is described as follows: Pro-angiogenic activity in Tg(fli:eGFP) zebrafish embryo assessed as increase in sprouting of sub-intestinal veins at 12.5 uM after 72 hrs post fertilization by fluorescence microscopic analysis. The series is classed as functional, organism-based. The method in brief:
as §1

In series [18] the test system is HUVEC. The experiment in a line: Pro-angiogenic activity in HUVEC assessed as decrease in VE-cadherin expression at 12.5 uM after overnight incubation by FITC-conjugated phalloidin staining based confocal microscopic analysis. The series is classed as functional, cell-based. The conditions noted are these: Homo sapiens. The method, boiled down: (§5)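 HUVECs grown to 70% confluency on coverslips and treated with bile acids overnight. Fixed in 4% paraformaldehyde for 5 min and blocked with 1% BSA/0.1% Triton X-100 for 2 h. Stained with anti-VE-cadherin (1:200, 4 °C overnight) plus Alexa-488 secondary, FITC-phalloidin (1:100) for F-actin, and DAPI. Confocal imaging; repeated twice.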

For series [19], the system named is HUVEC. The experiment in a line: Pro-angiogenic activity in HUVEC assessed as stress fiber formation at 12.5 uM after overnight incubation by FITC-conjugated phalloidin staining based confocal microscopic analysis. The series is classed as functional, cell-based. The conditions noted are these: Homo sapiens. The method, boiled down:
as §5

For series [20], the species on record is Danio rerio. The experiment in a line: Toxicity in zebrafish embryo assessed as reduction in embryo survival up to 50 uM. The conditions noted are these: in vivo. The series is classed as organism-based.
In series [21] the test system is HUVEC. The experiment in a line: Pro-angiogenic activity in HUVEC assessed as decrease in cell-to-cell contact at 12.5 uM after overnight incubation by FITC-conjugated phalloidin staining based confocal microscopic analysis. The series is classed as functional. The conditions noted are these: Homo sapiens. The method, boiled down:
as §5

Series [22] relates to HUVEC. The experiment in a line: Increase in wound healing in HUVEC at 12.5 uM after 18 to 24 hrs by phase contrast microscopic analysis. The series is classed as functional, cell-based. The conditions noted are these: Homo sapiens. The method, boiled down: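 HUVECs grown to a confluent monolayer in 12-well plates and serum-deprived overnight. Scratched with a p200 tip, washed with DPBS, then given complete EBM-2 with 12.5 μM bile acid or DMSO vehicle. Imaged from a marked reference point at 0 h and after 18–24 h (phase contrast, 10×); percentage of migrated cells versus control. Triplicate; Dunnett's test.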

Calls of active or inactive are those of the source. The rule behind the calls is not given here.

Turning to `O=c1cc(N2CCOCC2)oc2c(-c3ccccc3)cccc12`, the result in the series listed under Danio rerio [1] was Active.
Turning to `C[C@H](CCC(=O)O)[C@H]1CC[C@H]2[C@@H]3[C@H](O)C[C@@H]4C[C@H](O)CC[C@]4(C)[C@H]3CC[C@]12C` [CHENODIOL], the outcome in the series listed under Danio rerio [2], with HUVEC [4], with HUVEC [5], in the series listed under Danio rerio [6], in the series filed under Danio rerio [7] and in the series with HUVEC [9] was Active. The result in the series listed under Danio rerio [10], in the series on HUVEC [11], with HUVEC [12], in the series on HUVEC [13], in the series filed under Danio rerio [17] and in the series with HUVEC [18] was Active. Moreover, the result with HUVEC [19], with HUVEC [21] and with HUVEC [22] was Active. Also, the Activity result in the series with HUVEC [3] is “Non-Toxic”; with HUVEC [14], 150%; with HUVEC [15], “Non-Toxic”; in the series filed under Danio rerio [16] it was “Dose-dependent effect”; in the series listed under Danio rerio [20], “Non-Toxic”. Also, the outcome in the series with HUVEC [8] was inactive.

These data come from ChEMBL document CHEMBL4257469, “Deciphering the role of hydrophobic and hydrophilic bile acids in angiogenesis using in vitro and in vivo model systems” (Medchemcomm, 2017).
